Data on 167 variants can be found in the RNAGym collection of RNA variant scans (doi:10.1126/science.aae0568).

The chains are these.
B1: tRNA (parent)
chain: GUUCCGUUGGCGUAAUGGUAACGCGUCUCCCUCCUAAGGAGAAGACUGCGGGUUCGAGUCCCGUACGGAACG

This sample holds only a part of the variants without activity.

In the data set the parent is B1. Put plainly: yeast fitness relative to wild type (ratio to wild type); higher = fitter; tRNA-Arg(CCU), competitive growth, 37 C, YPD. In a few lines: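 The tRNA-Arg(CCU) gene variants were made by chemical synthesis with a 3% per-site mutation rate at 69 sites and inserted at the native genomic locus of Saccharomyces cerevisiae. After pooling, the strains were competed in YPD at 37°C for 24 hours in six parallel replicates. Gene amplicons from the start population and each end population were read by 100-nucleotide paired-end sequencing, and Darwinian fitness relative to wild type was taken from genotype frequency changes. Genotypes needed ≥ 100 starting reads, and estimates < 0.5 were set to 0.5.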
Regarding A21U G39C, the yeast fitness was found to be 0.574.

Regarding A21U C27G C30A G67A, the yeast fitness was at most 0.5.

A21U A40U A70U: the yeast fitness amounted to 0.657.

A21U C62A G67A A69G: the yeast fitness was at most 0.5.

Consider A21U C22A G38C A45U, for which the yeast fitness was at most 0.5.

Turning to A21U C24U C27A A37C A40U C49G, the yeast fitness is at most 0.5.

Consider A21U C33U A57U U59C C66U, for which the yeast fitness stood at 0.538.

A21U U54A A69U: the yeast fitness was at most 0.5.

In the case of A21G U64C, the yeast fitness came out at 0.864.

Turning to A21U G25A C60U, the yeast fitness was at most 0.5.

With A21U C33G G58A C66U, the yeast fitness is at most 0.5.

Consider A21U A69G, for which the yeast fitness is 0.826.

A21U A69U: the yeast fitness worked out at 0.686.

As to A21U A40C G58C A65C C66G, the yeast fitness came out at 0.523.

Consider A21G U47A, for which the yeast fitness came out at 0.822.

Take A21G U47C: the yeast fitness stood at 0.921.

A21U C30G: the yeast fitness amounted to 0.54.

On to C22A C24A U26C U35C, for which the yeast fitness is at most 0.5.

For the variant A21U A37U A65C, the yeast fitness came out at 0.672.

As to A21U C22U A37G G44A A45C C46A C55U U59G U64C, the yeast fitness is at most 0.5.

For the variant A21U U59A A69C, the yeast fitness was at most 0.5.

As to C22A A36U G68C, the yeast fitness was at most 0.5.

As for A21U G23A A42C U59G A69C, the yeast fitness is at most 0.5.

On to A21U C34G G68A, for which the yeast fitness was at most 0.5.

Consider A21G U35C G63C, for which the yeast fitness worked out at 0.536.

As to A21G G58A, the yeast fitness came to 1.01.

Regarding A21U G58A, the yeast fitness is 0.721.

As for A21U G41C A43C U54G A69C, the yeast fitness came to 0.551.

C22A A36C C55G C61A: the yeast fitness turned out to be 0.611.

For C22A A43U C60A, the yeast fitness was at most 0.5.

In the case of A21U C31U U54G, the yeast fitness is at most 0.5.

On to A21G U28C A65G, for which the yeast fitness came to 0.779.

As for A21G U26C C27G G48C, the yeast fitness is at most 0.5.

As to A21U C34G G39A A57G C61U, the yeast fitness is at most 0.5.

Take A21G U35A A43U U59C: the yeast fitness was at most 0.5.

On to A21U A36C A45C G48A C55A, for which the yeast fitness was at most 0.5.

For the variant A21U C22U C30G C55A, the yeast fitness was at most 0.5.

In the case of A21U C22U U32A C49G, the yeast fitness is at most 0.5.

Consider A21G G67U, for which the yeast fitness was found to be 0.87.

Take A21U A37U A43C C61U A70G: the yeast fitness worked out at 0.517.

A21U C33G G41C: the yeast fitness is at most 0.5.

A21U A43C: the yeast fitness stood at 0.974.

With A21U G39C C55A A57C, the yeast fitness was at most 0.5.

For the variant A21U A57C G67A, the yeast fitness came to 0.556.

With A21U C34U A45G G50A, the yeast fitness is at most 0.5.

For A21U G56A G67A, the yeast fitness was at most 0.5.

Regarding A21U C24U C66U, the yeast fitness was at most 0.5.

For the variant A21G U32C, the yeast fitness came out at 1.03.

In the case of C22A C24G, the yeast fitness came to 0.507.

For the variant A21U C24U C27A A37C A40U, the yeast fitness was at most 0.5.

Turning to A21U U54A, the yeast fitness worked out at 0.533.

In the case of A21G G56A A65G C66U, the yeast fitness turned out to be 0.638.

Consider A21U G25A G68U, for which the yeast fitness was determined as 0.547.

In the case of A21G G51A, the yeast fitness was 0.836.

For A21G G51C, the yeast fitness is 0.647.

In the case of A21U C46A C62U C66U, the yeast fitness was at most 0.5.

Turning to A21U C22U, the yeast fitness was 0.546.

In the case of A21U C22G, the yeast fitness is 1.01.

In the case of A21U C29G C31G A43U, the yeast fitness is 0.574.

For A21G U32C U59G C66U A70C, the yeast fitness was determined as 0.703.

Take C22A A69U: the yeast fitness came out at 0.843.

A21U G38A: the yeast fitness amounted to 0.682.

As to A21G G39C C46A, the yeast fitness amounted to 0.881.

With A21U C34G G39A C55U C61G, the yeast fitness was at most 0.5.

Consider A21U G23C C24U, for which the yeast fitness is 0.658.

As for A21U C22U G25A C49A, the yeast fitness was at most 0.5.

A21U A40G: the yeast fitness is 0.633.

Take A21U C27G C33G C60G: the yeast fitness was found to be 0.52.

For A21G U47C A65C, the yeast fitness was determined as 0.63.

For the variant A21G G39U C62U, the yeast fitness is 0.527.

Turning to A21U A36G A43U U64A, the yeast fitness was at most 0.5.

As for A21U C49A G50C A57C C66G, the yeast fitness was 0.561.

Regarding A21G U59G U64C A65U, the yeast fitness came out at 0.586.

Regarding A21U C30G C61U, the yeast fitness was at most 0.5.

Consider A21G G48C A57G G63A, for which the yeast fitness is at most 0.5.

For the variant A21G G39C C62U, the yeast fitness is at most 0.5.

On to A21U C22U A43C C49A, for which the yeast fitness came to 0.595.

A21U C24U G56C G63A U64C G67C: the yeast fitness is at most 0.5.

For the variant C22A A45C C61U, the yeast fitness came out at 0.604.

As for A21U A57C, the yeast fitness amounted to 0.619.

In the case of A21U A57G, the yeast fitness came out at 0.882.

As for A21G G52A A57G C66G, the yeast fitness is at most 0.5.

Consider A21U U28G A69C, for which the yeast fitness was 0.529.

For the variant A21U A40G G67A, the yeast fitness worked out at 0.553.

For A21U C24G C29G C49U, the yeast fitness is at most 0.5.

A21U A37U A45C G51A G67A: the yeast fitness is 0.67.

For C22A A42G C49U, the yeast fitness was at most 0.5.

Take A21U U35A: the yeast fitness turned out to be 0.584.

Take A21U C34G C60G: the yeast fitness was at most 0.5.

Turning to C22A A37G C60G U64G, the yeast fitness was at most 0.5.

Turning to A21U C24U C61U C66U, the yeast fitness was at most 0.5.

For A21U A43U G63A, the yeast fitness was at most 0.5.

Take A21G U26C C29U G56C A69U: the yeast fitness was at most 0.5.

As for A21G G52A A57U G67C, the yeast fitness is at most 0.5.

Regarding A21U A37G, the yeast fitness was 0.664.

For the variant A21U C46U, the yeast fitness came out at 0.86.

A21U C46A: the yeast fitness was determined as 0.767.

Take A21G U47A G48A A65U: the yeast fitness was at most 0.5.

As to A21U C49A G50C, the yeast fitness was at most 0.5.

On to A21U C22U C49A, for which the yeast fitness amounted to 0.56.

Regarding C22A A65U A70G, the yeast fitness was determined as 0.662.

For the variant A21U G25A G50A G68U, the yeast fitness is at most 0.5.

A21G U28A C30U C62A: the yeast fitness was determined as 0.744.

Consider A21U A42G C55U, for which the yeast fitness came to 0.601.

With A21U A40C U59C C62U G67U, the yeast fitness is at most 0.5.

For A21U C31A G39C C62G G68A, the yeast fitness was at most 0.5.

As for C22A A43C G63C G67A, the yeast fitness was at most 0.5.

Regarding A21U C27U A37U C60G, the yeast fitness was at most 0.5.

In the case of A21U C34U A42U U64A G68U, the yeast fitness worked out at 0.659.

Consider C22A C24A U26C, for which the yeast fitness was found to be 0.559.

For the variant A21U A36G A45C, the yeast fitness stood at 0.581.

Turning to A21U C29G C49G A70U, the yeast fitness was at most 0.5.

For the variant A21U C31U G52A A69G, the yeast fitness turned out to be 0.706.

Consider A21U G23A U64C G67A, for which the yeast fitness is 0.568.

A21U C33U A43U C49G G50C C61U C66U: the yeast fitness is at most 0.5.

Turning to C22A A36U, the yeast fitness worked out at 0.586.

A21G U54C: the yeast fitness stood at 0.937.

On to A21G U54G, for which the yeast fitness was 0.575.

On to A21G U54A, for which the yeast fitness is 0.575.

Regarding A21U G23C G58U A65G G67A, the yeast fitness is at most 0.5.

For A21U G39C U47A, the yeast fitness is 0.512.

On to A21U U53A A65C G67A, for which the yeast fitness came to 0.682.

Turning to A21U A45G C62G, the yeast fitness came out at 0.996.

As for A21U C34U U35A G39A, the yeast fitness amounted to 0.594.

In the case of A21U C22G C55A, the yeast fitness is at most 0.5.

In the case of A21U A70G, the yeast fitness amounted to 0.786.

For the variant A21U C33U C49A C55U, the yeast fitness is at most 0.5.

With A21G G41C A69U, the yeast fitness turned out to be 0.682.

With A21G G50A C55U, the yeast fitness was 0.533.

As for A21U G52C C61U, the yeast fitness is at most 0.5.

As for A21G G56U G58C A69U, the yeast fitness is at most 0.5.

As for A21U C22U A36G C49A, the yeast fitness was at most 0.5.

In the case of A21U C27G C30A, the yeast fitness came out at 0.514.

For the variant A21U G39U A43C G63A, the yeast fitness is at most 0.5.

In the case of A21U C27G A43U, the yeast fitness is at most 0.5.

On to A21U U32G U59C, for which the yeast fitness was 0.732.

As for A21U G25C A43G A65G, the yeast fitness is 0.609.

Turning to A21U C29G U35G G41C, the yeast fitness was at most 0.5.

Consider A21U G63C, for which the yeast fitness stood at 0.633.

Turning to A21U U32G U59C G68A, the yeast fitness is at most 0.5.

For the variant C22A A43U G68A, the yeast fitness was at most 0.5.

On to A21U G50A, for which the yeast fitness is 0.629.

Consider A21U U35A G44A, for which the yeast fitness is at most 0.5.

On to C22A A37C A69C, for which the yeast fitness is at most 0.5.

A21U C27G A45C: the yeast fitness is at most 0.5.

C22A A42U: the yeast fitness is 0.677.

C22A A42G: the yeast fitness is 0.923.

Turning to C22A A42C, the yeast fitness amounted to 0.635.

With C22A C24A U26C C49U U64A, the yeast fitness is at most 0.5.

Take A21U G25A A69C: the yeast fitness was determined as 0.605.

As to A21G G51U G58A, the yeast fitness amounted to 0.777.

Turning to A21U C33U U59A, the yeast fitness was at most 0.5.

With A21U A36U, the yeast fitness worked out at 0.592.

Consider A21U C22G C31U U54A C55U, for which the yeast fitness is at most 0.5.

As for A21U C27G C31A C46A G56C, the yeast fitness is at most 0.5.

Turning to A21U C60U, the yeast fitness was 0.584.

In the case of A21U C30G C34U G52A A65C A69U, the yeast fitness was at most 0.5.

Regarding A21U C22U G39A C46U C62U, the yeast fitness is at most 0.5.

Take A21U U26G G50C: the yeast fitness came out at 0.586.

For the variant A21U A40C G56A, the yeast fitness is at most 0.5.

Regarding A21U U35A A65C, the yeast fitness was at most 0.5.

In the case of A21G G52C, the yeast fitness was determined as 0.639.

Turning to A21U C27G A40G, the yeast fitness is at most 0.5.

C22A A42U G50C A57G: the yeast fitness is at most 0.5.

Take A21U C55U G56A: the yeast fitness came to 0.567.

As for A21U C33U A57U U59C, the yeast fitness was 0.639.

As for A21U C34G U64A, the yeast fitness is at most 0.5.
